# What was measured:
# [1] = system: SK-OV-3; test: Cytotoxicity against human SKOV3 cells by sulforhodamine B assay; type: functional
# In short: (§1)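 NCI Developmental Therapeutics Program 60-cell-line human tumor panel screen, run at NCI. A single-concentration pre-screen was followed by a five-concentration dose-response in 10-fold steps. GI50 is the concentration that reduces growth of treated cells to half that of untreated control cells. TGI is the concentration that completely halts growth.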
# [2] = system: A498; test: Cytotoxicity against human A498 cells by sulforhodamine B assay; type: functional
# In short: (§2)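 Run at NCI in the DTP 60-cell-line human tumor panel by standard procedure. Compounds were first screened at a single concentration, then tested at five tenfold-spaced concentrations. GI50 is the concentration reducing treated-cell growth to half that of untreated controls; TGI is the concentration completely halting growth.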
# [3] = system: UO-31; test: Cytotoxicity against human UO31 cells by sulforhodamine B assay; type: functional; in short: as §1
# [4] = system: PC-3; test: Cytotoxicity against human PC3 cells by sulforhodamine B assay; type: functional; in short: as §1
# [5] = system: SNB-75; test: Cytotoxicity against human SNB75 cells assessed as cell growth at 8 nM by sulforhodamine B assay relative to control; type: functional; details: read-out: Activity
# [6] = system: U-251; test: Cytotoxicity against human U251 cells assessed as cell growth at 8 nM by sulforhodamine B assay relative to control; type: functional; details: read-out: Activity
# [7] = system: Cryptococcus neoformans; test: Antimicrobial activity against Cryptococcus neoformans ATCC 90113 by CLSI method; type: functional, organism-based
# [8] = system: BT-549; test: Cytotoxicity against human BT549 cells by sulforhodamine B assay; type: functional; in short: as §2
# [9] = system: Mus musculus; test: Acute toxicity in athymic nude mouse assessed as mortality at 12.5 mg/kg, […]; type: organism-based; design: dose 12.5 mg/kg, route intraperitoneal; details: in vivo, ip, 576 h
# [10] = system: NCI-H226; test: Cytotoxicity against human NCI-H226 cells by sulforhodamine B assay; type: functional; in short: as §1
# [11] = system: A549; test: Cytotoxicity against human A549 cells assessed as cell growth at 8 nM by sulforhodamine B assay relative to control; type: functional; details: read-out: Activity; in short: as §2
# [12] = system: ACHN; test: Cytotoxicity against human ACHN cells assessed as cell growth at 8 nM by sulforhodamine B assay relative to control; type: functional; details: read-out: Activity; in short: as §2
# [13] = system: SN12C; test: Cytotoxicity against human SN12C cells assessed as cell growth at 8 nM by sulforhodamine B assay relative to control; type: functional; details: read-out: Activity
# [14] = system: BT-549; test: Cytotoxicity against human BT549 cells assessed as cell growth at 8 nM by sulforhodamine B assay relative to control; type: functional; details: read-out: Activity; in short: as §2
# [15] = system: T47D; test: Cytotoxicity against human T47D cells assessed as cell growth at 8 nM by sulforhodamine B assay relative to control; type: functional; details: read-out: Activity
# [16] = system: NCI-H226; test: Cytotoxicity against human NCI-H226 cells assessed as cell growth at 80 nM by sulforhodamine B assay relative to control; type: functional; details: read-out: Activity
# [17] = system: NCI-H460; test: Cytotoxicity against human NCI-H460 cells assessed as cell growth at 80 nM by sulforhodamine B assay relative to control; type: functional; details: read-out: Activity
# [18] = system: IGROV-1; test: Cytotoxicity against human IGROV1 cells assessed as cell growth at 80 nM by sulforhodamine B assay relative to control; type: functional; details: read-out: Activity
# [19] = system: SK-OV-3; test: Cytotoxicity against human SKOV3 cells assessed as cell growth at 80 nM by sulforhodamine B assay relative to control; type: functional; details: read-out: Activity
# [20] = system: MCF7; test: Cytotoxicity against human MCF7 cells assessed as cell growth at 80 nM by sulforhodamine B assay relative to control; type: functional; details: read-out: Activity
# [21] = system: BT-549; test: Cytotoxicity against human BT549 cells assessed as cell growth at 80 nM by sulforhodamine B assay relative to control; type: functional; details: read-out: Activity; in short: as §2
# [22] = system: NCI-H23; test: Cytotoxicity against human NCI-H23 cells assessed as cell growth at 800 nM by sulforhodamine B assay relative to control; type: functional; details: read-out: Activity
# [23] = system: LOX IMVI; test: Cytotoxicity against human LOXIMVI cells assessed as cell growth at 800 nM by sulforhodamine B assay relative to control; type: functional; details: read-out: Activity
# [24] = system: OVCAR-8; test: Cytotoxicity against human OVCAR8 cells assessed as cell growth at 800 nM by sulforhodamine B assay relative to control; type: functional; details: read-out: Activity
# [25] = system: K562; test: Cytotoxicity against human K562 cells assessed as cell growth at 8 uM by sulforhodamine B assay relative to control; type: functional; details: read-out: Activity
# [26] = system: RPMI-8226; test: Cytotoxicity against human RPMI8226 cells assessed as cell growth at 8 uM by sulforhodamine B assay relative to control; type: functional; details: read-out: Activity
# [27] = system: U-251; test: Cytotoxicity against human U251 cells assessed as cell growth at 8 uM by sulforhodamine B assay relative to control; type: functional; details: read-out: Activity
# [28] = system: IGROV-1; test: Cytotoxicity against human IGROV1 cells assessed as cell growth at 8 uM by sulforhodamine B assay relative to control; type: functional; details: read-out: Activity
# [29] = system: A549; test: Cytotoxicity against human A549 cells assessed as cell growth at 80 uM by sulforhodamine B assay relative to control; type: functional; details: read-out: Activity; in short: as §2
# [30] = system: NCI-H23; test: Cytotoxicity against human NCI-H23 cells assessed as cell growth at 80 uM by sulforhodamine B assay relative to control; type: functional; details: read-out: Activity
# [31] = system: NCI-H322M; test: Cytotoxicity against human NCI-H322M cells assessed as cell growth at 80 uM by sulforhodamine B assay relative to control; type: functional; details: read-out: Activity
# [32] = system: HCT-15; test: Cytotoxicity against human HCT15 cells assessed as cell growth at 80 uM by sulforhodamine B assay relative to control; type: functional; details: read-out: Activity
# [33] = system: SK-MEL-2; test: Cytotoxicity against human SK-MEL-2 cells assessed as cell growth at 80 uM by sulforhodamine B assay relative to control; type: functional; details: read-out: Activity
# [34] = system: OVCAR-4; test: Cytotoxicity against human OVCAR4 cells assessed as cell growth at 80 uM by sulforhodamine B assay relative to control; type: functional; details: read-out: Activity
# [35] = system: RXF 393; test: Cytotoxicity against human RXF393 cells assessed as cell growth at 80 uM by sulforhodamine B assay relative to control; type: functional; details: read-out: Activity
# [36] = system: HL-60(TB); test: Cytotoxicity against human HL-60(TB) cells by sulforhodamine B assay; type: functional
# In short: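 NCI Developmental Therapeutics Program 60-cell-line human tumor panel, standard procedure. Single-concentration prescreen first; active compounds then tested at five concentrations. GI50 is the concentration reducing growth of treated cells to half that of untreated controls.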
# [37] = system: MOLT-4; test: Cytotoxicity against human MOLT4 cells by sulforhodamine B assay; type: functional; in short: as §1
# [38] = system: RPMI-8226; test: Cytotoxicity against human RPMI8226 cells by sulforhodamine B assay; type: functional; in short: as §1
# [39] = system: NCI-H322M; test: Cytotoxicity against human NCI-H322M cells by sulforhodamine B assay; type: functional; in short: as §1
compound,measurement,setting,value
C/C=C1\NC(=O)[C@H](Cc2ccccc2)NC(=O)[C@@H](C(C)C)NC(=O)[C@@H]([C@@H](C)CC)NC(=O)[C@H](NC(=O)[C@H](NC(=O)[C@H](CCCNCc2ccc(N3CCOCC3)cc2)NC(=O)[C@H]2CCCN2C(=O)[C@H](NC(=O)[C@@H](NC(=O)[C@@H](NC(=O)[C@H](NC(=O)CCCC(C)C)C(C)C)[C@@H](C)O)C(C)C)C(C)C)[C@@H](C)CC)[C@@H](C)OC(=O)[C@H](C(C)C)NC1=O,GI50,[1]; read-out: GI50,178 nM
same,TGI,[1]; read-out: TGI,415 nM
same,GI50,[1]; read-out: pGI50 (converted),178 nM
same,TGI,[1]; read-out: pTGI (converted),417 nM
same,GI50,[2],1580 nM
same,LC50,[2],7.41 µM
same,TGI,[2]; read-out: pTGI (converted),3.47 µM
same,GI50,[3],1380 nM
same,TGI,[3]; read-out: pTGI (converted),2690 nM
same,LC50,[4],741 nM
same,GI50,[4]; read-out: GI50,156 nM
same,TGI,[4]; read-out: TGI,340 nM
same,GI50,[4]; read-out: pGI50 (converted),155 nM
same,TGI,[4]; read-out: pTGI (converted),339 nM
same,growth at 0.008 µM,[5],110%
same,growth at 0.008 µM,[6],94%
same,IC50,[7],1730 nM
same,MFC,[7],10 µM
same,MIC,[7],5 µM
same,GI50,[8],1350 nM
same,TGI,[8]; read-out: pTGI (converted),2820 nM
same,Activity,[9],Non-toxic
same,GI50,[10],1660 nM
same,TGI,[10]; read-out: pTGI (converted),3.39 µM
same,growth at 0.008 µM,[11],99%
same,growth at 0.008 µM,[12],100%
same,growth at 0.008 µM,[13],86%
same,growth at 0.008 µM,[14],106%
same,growth at 0.008 µM,[15],101%
same,growth at 0.08 µM,[16],107%
same,growth at 0.08 µM,[17],103%
same,growth at 0.08 µM,[18],106%
same,growth at 0.08 µM,[19],101%
same,growth at 0.08 µM,[20],107%
same,growth at 0.08 µM,[21],95%
same,growth at 0.8 µM,[22],103%
same,growth at 0.8 µM,[23],100%
same,growth at 0.8 µM,[24],96%
same,growth at 8 µM,[25],37%
same,growth at 8 µM,[26],-68%
same,growth at 8 µM,[27],-98%
same,growth at 8 µM,[28],-75%
same,growth at 80 µM,[29],4%
same,growth at 80 µM,[30],-85%
same,growth at 80 µM,[31],-18%
same,growth at 80 µM,[32],-45%
same,growth at 80 µM,[33],-32%
same,growth at 80 µM,[34],-15%
same,growth at 80 µM,[35],-27%
same,GI50,[36],1860 nM
same,CC50,[36]; read-out: pLC50 (the source's name) (converted),> 75.9 µM
same,TGI,[36]; read-out: pTGI (converted),5.25 µM
same,GI50,[37],20.4 µM
same,LC50,[37],> 75.9 µM
same,TGI,[37]; read-out: pTGI,> 75.9 µM
same,GI50,[38]; read-out: GI50,1130 nM
same,TGI,[38]; read-out: TGI,2510 nM
same,GI50,[38]; read-out: pGI50 (converted),1120 nM
same,TGI,[38]; read-out: pTGI (converted),2510 nM
same,GI50,[39]; read-out: GI50,133 nM
same,TGI,[39]; read-out: TGI,264 nM
same,GI50,[39]; read-out: pGI50 (converted),132 nM
same,TGI,[39]; read-out: pTGI (converted),263 nM

# From ChEMBL document CHEMBL1921722, “In vitro and in vivo evaluation of select kahalalide F analogs with antitumor and antifungal activities” (Bioorg Med Chem, 2011)
